In ChEMBL document CHEMBL3112577, “Discovery of novel chiral diazepines as bombesin receptor subtype-3 (BRS-3) agonists with low brain penetration” (Bioorg Med Chem Lett, 2014):
In brackets after ≈: the same amount, converted by molar mass.

How the values were obtained:
[1] = Octanol-phosphate buffered saline distribution coefficient, log D of the compound at pH 7.4; type: physicochemical
Method in brief: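 LogD was measured as partitioning between 1-octanol and phosphate-buffered saline at pH 7.4.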

[2] = molecular target: T1, Bombesin receptor subtype-3 (Mus musculus, UniProt O54798); test: Agonist activity at mouse BRS-3 expressed in CHOK1 cells after 1 hr by HTRF assay; type: cell-based, CHO-K1
T1 sequence (O54798 whole entry): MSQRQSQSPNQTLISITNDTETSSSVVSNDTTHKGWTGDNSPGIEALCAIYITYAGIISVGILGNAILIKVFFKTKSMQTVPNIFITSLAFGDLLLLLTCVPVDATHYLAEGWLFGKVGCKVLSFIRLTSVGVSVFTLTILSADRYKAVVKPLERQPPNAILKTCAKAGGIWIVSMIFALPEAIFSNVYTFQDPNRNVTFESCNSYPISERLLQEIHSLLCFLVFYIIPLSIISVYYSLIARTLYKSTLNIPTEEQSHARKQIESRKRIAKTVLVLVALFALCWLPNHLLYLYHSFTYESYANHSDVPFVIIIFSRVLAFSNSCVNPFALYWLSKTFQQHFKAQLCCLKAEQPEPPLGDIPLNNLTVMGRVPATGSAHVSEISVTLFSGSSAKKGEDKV
Method in brief: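 CHO-K1 cells stably expressing mouse BRS-3 were plated at 200,000 cells/well and grown 24 h at 37 °C in CO₂. Compounds in HAM with 0.1% BSA plus 20 mM LiCl were added for 1 h at 37 °C. IP1 was detected by HTRF with d2-IP1 and cryptate anti-IP1 antibody after overnight at 4 °C in the dark, read as the 665/620 nm ratio and converted with on-plate IP1 standards. EC50 came from a nonlinear curve fit, averaged over at least 3 runs.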

[3] = molecular target: T2, Bombesin receptor subtype-3 (Homo sapiens, UniProt P32247); test: Agonist activity at human BRS-3 expressed in CHOK1 cells after 1 hr by HTRF assay; type: cell-based, CHO-K1
T2 sequence (P32247 whole entry): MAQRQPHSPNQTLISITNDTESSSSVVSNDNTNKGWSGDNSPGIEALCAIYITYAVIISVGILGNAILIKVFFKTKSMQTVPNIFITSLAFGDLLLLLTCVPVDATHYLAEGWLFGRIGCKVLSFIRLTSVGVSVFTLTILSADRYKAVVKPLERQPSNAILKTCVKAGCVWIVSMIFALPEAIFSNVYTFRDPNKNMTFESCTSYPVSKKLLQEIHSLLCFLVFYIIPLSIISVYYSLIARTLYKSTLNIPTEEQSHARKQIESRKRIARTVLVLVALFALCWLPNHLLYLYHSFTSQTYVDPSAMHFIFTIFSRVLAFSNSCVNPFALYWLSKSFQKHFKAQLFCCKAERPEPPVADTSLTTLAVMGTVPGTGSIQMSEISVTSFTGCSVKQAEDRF

[4] = Half life in mouse at 10 mg/kg, po; type: ADME, organism-based; parameters: dose 10 mg/kg, route oral; details: in vivo
Method in brief: (§1)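 Two mice per compound given 10 mg/kg orally in DMA/PG/(20%HPbCD/saline) 10/10/80; values are the average of the 2 mice.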

[5] = Ratio of drug level in brain to plasma of mouse at 30 mg/kg, po after 2.5 hrs; type: ADME, organism-based; parameters: dose 30 mg/kg, route oral
Method in brief: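 Mice given a single oral dose of 30 mg/kg. Brain and plasma concentrations were measured 2.5 h after dosing, and Kp brain was taken as the brain-to-plasma concentration ratio.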

[6] = Cmax in mouse at 10 mg/kg, po; type: ADME, organism-based; parameters: dose 10 mg/kg, route oral; details: in vivo; method in brief: as §1
[7] = Metabolic stability in mouse liver microsomes assessed as compound remaining after 0.5 hrs; type: ADME, Microsome; details: read-out: Stability
Method in brief: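 Compound was incubated 0.5 h with mouse liver microsomes and the percentage of parent remaining was reported.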

[8] = AUC in mouse at 10 mg/kg, po; type: ADME, organism-based; parameters: dose 10 mg/kg, route oral; details: plasma; method in brief: as §1
[9] = Solubility of the compound in JP2; type: physicochemical
[10] = Fraction unbound in mouse plasma; type: ADME, cell-free
[11] = Solubility of the compound in JP1; type: physicochemical

Row | Structure (SMILES) | logD [1] | EC50 [2] [nM] | EC50 [3] [nM] | also measured
1 | O=C(Cc1cccc(Oc2cccnc2)c1)N1CCNc2nc(C(F)(F)F)ccc2C1 | 3.2 | 106 | 156 | –
2 | O=C(Cc1cccc(Oc2ccccc2)c1)N1CCNc2nc(C(F)(F)F)ccc2C1CCO (stereo not given) | – | 11 | 11 | –
3 | O=C(Cc1cccc(Oc2ccccc2)c1)N1Cc2ccc(C(F)(F)F)nc2Nc2ccccc21 | – | 46 | 25 | –
4 | CC(C)(C)c1ccc(CC(=O)N2Cc3ccc(C(F)(F)F)nc3Nc3ccccc32)cc1 | – | 227 | 48 | –
5 | CC(C)COc1cccc(CC(=O)N2CCNc3nc(C(F)(F)F)ccc3C2)c1 | 4.3 | 62 | 70 | –
6 | COc1cccc(CC(=O)N2CCNc3nc(C(F)(F)F)ccc3C2)c1 | – | 1780 | 2040 | –
7 | CC(C)Oc1cccc(CC(=O)N2CCNc3nc(C(F)(F)F)ccc3C2)c1 | – | 569 | 381 | –
8 | CC(=O)N1Cc2ccccc2N(Cc2ccccc2)CC1C(C)C (stereo not given) | – | 256 | 916 | –
9 | O=C(O)C1c2ccc(C(F)(F)F)nc2NCCN1C(=O)Cc1cccc(Oc2ccccc2)c1 (stereo not given) | – | 2260 | 1560 | –
10 | O=C(Cc1cccc(Oc2ccccc2)c1)N1CCNc2nc(C(F)(F)F)ccc2C1 | 4.5 | 12.2 | 8.5 | half-life [4]: 0.82 h; Kp at 2.5 h [5]: 0.72; Cmax [6]: 60 ng/mL; remaining at 0.5 h [7]: 0.7%; AUC [8]: 41 ng·h/mL; solubility [9]: 5.1 µg/mL (≈ 11.9 µM); fraction unbound [10]: 0.0067; solubility [11]: 11 µg/mL (≈ 25.7 µM)
11 | O=C(O)C[C@@H]1c2ccc(C(F)(F)F)nc2NCCN1C(=O)Cc1cccc(Oc2ccccc2)c1 | 1.2 | 3.4 | 1.6 | –
12 | O=C(Cc1cccc(OC2CCCCC2)c1)N1CCNc2nc(C(F)(F)F)ccc2C1 | 4.4 | 8.7 | 8.1 | –
13 | O=C(O)C[C@H]1c2ccc(C(F)(F)F)nc2NCCN1C(=O)Cc1cccc(Oc2ccccc2)c1 | 1.2 | 3120 | 2070 | –
14 | CCCCOc1cccc(CC(=O)N2CCNc3nc(C(F)(F)F)ccc3C2)c1 | – | 52 | 59 | –
15 | CC(C)(O)c1nc(-c2cccc3c2N(S(=O)(=O)c2ccc(OC(F)(F)F)cc2)Cc2ccc(C(F)(F)F)nc2N3)no1 | – | 22 | 1.4 | –
16 | CC(C)COc1cccc(CC(=O)N2CCNc3nc(C(F)(F)F)ccc3[C@H]2CC(=O)O)c1 | 0.9 | 62 | 17 | half-life [4]: 3.7 h; Kp at 2.5 h [5]: 0.043; Cmax [6]: 360 ng/mL; remaining at 0.5 h [7]: 70%; AUC [8]: 390 ng·h/mL; solubility [9]: 810 µg/mL (≈ 1740 µM); fraction unbound [10]: 0.033; solubility [11]: 40 µg/mL (≈ 85.9 µM)
17 | Cc1ccc(Oc2cccc(CC(=O)N3CCNc4nc(C(F)(F)F)ccc4C3)c2)cn1 | 3.6 | 2.8 | 9.5 | –

Row | Structure (SMILES) | logD [1] | EC50 [2] [nM] | EC50 [3] [nM] | also measured
18 | O=C(Cc1ccc(Oc2ccccc2)cc1)N1Cc2ccc(C(F)(F)F)nc2Nc2ccccc21 | – | > 10000 | 368 | –
19 | CCOc1cccc(CC(=O)N2CCNc3nc(C(F)(F)F)ccc3C2)c1 | – | 1210 | 2050 | –
20 | Cc1ccc(Oc2cccc(CC(=O)N3CCNc4nc(C(F)(F)F)ccc4C3)c2)cc1 | > 4.8 | 1 | 1.3 | –
21 | O=C(Cc1cccc(Oc2ccc(F)cc2)c1)N1CCNc2nc(C(F)(F)F)ccc2C1 | 4.6 | 2.7 | 3.6 | –
22 | Cc1ccc(Oc2cccc(CC(=O)N3CCNc4nc(C(F)(F)F)ccc4[C@H]3CC(=O)O)c2)cn1 | 0.3 | 3.5 | 1.7 | half-life [4]: 2.6 h; Kp at 2.5 h [5]: 0.002; Cmax [6]: 90 ng/mL; remaining at 0.5 h [7]: 94%; AUC [8]: 200 ng·h/mL; solubility [9]: 950 µg/mL (≈ 1900 µM); fraction unbound [10]: 0.046; solubility [11]: 960 µg/mL (≈ 1920 µM)
23 | CC(C)C1CN(Cc2ccccc2)c2ccccc2CN1C(=O)Nc1cccc(N2CCOCC2)c1 (stereo not given) | – | 34 | 131 | –
24 | O=C(Cc1cccc(Oc2cccc(F)c2)c1)N1CCNc2nc(C(F)(F)F)ccc2C1 | 4.8 | 8.7 | 6.8 | –
25 | O=C(Cc1cccc(Oc2ccccc2F)c1)N1CCNc2nc(C(F)(F)F)ccc2C1 | 4.5 | 3.5 | 6.9 | –
26 | CC(C)(C)c1ccc(C(=O)N2Cc3ccc(C(F)(F)F)nc3Nc3ccccc32)cc1 | – | > 10000 | > 10000 | –
27 | O=C(Cc1cccc(Oc2ccncc2)c1)N1CCNc2nc(C(F)(F)F)ccc2C1 | 3.3 | 621 | 977 | –
28 | CC(C)(C)COc1cccc(CC(=O)N2CCNc3nc(C(F)(F)F)ccc3C2)c1 | – | 121 | 199 | –
29 | O=C(Cc1cccc(Oc2ccccn2)c1)N1CCNc2nc(C(F)(F)F)ccc2C1 | 3.2 | 244 | 254 | –
30 | O=C(O)CC1c2ccc(C(F)(F)F)nc2NCCN1C(=O)Cc1cccc(Oc2ccccc2)c1 (stereo not given) | 1.2 | 15 | 13 | –
31 | O=C(Cc1cccc(OC2CCCC2)c1)N1CCNc2nc(C(F)(F)F)ccc2C1 | – | 100 | 41 | –
32 | O=C(Cc1cccc(Oc2ccccc2)c1)N1CCNc2nc(C(F)(F)F)ccc2C1CO (stereo not given) | 4.1 | 19 | 12 | –
33 | O=C(Nc1cccc(Oc2ccccc2)c1)N1CCNc2nc(C(F)(F)F)ccc2C1 | – | 1380 | 4380 | –
34 | O=C(O)C[C@@H]1c2ccc(C(F)(F)F)nc2NCCN1C(=O)Cc1cccc(Oc2ccc(F)cc2)c1 | 1.2 | 2.7 | 1.7 | –
